The text below walks through data of paper PMC6398930 (Bioorganic & medicinal chemistry letters, 2019).

The nature of data set [1]: Intrinsic and predicted hepatic clearance in human liver microsomes. It counts as in vitro ADME. The method in brief:
(§1)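 Part of an outsourced Tier 1 in vitro DMPK panel. Intrinsic clearance was measured in liver microsomes from the species named in each line and scaled. Predicted hepatic clearance was derived from the same microsomal experiments.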

A short description of data set [2]: Intrinsic and predicted hepatic clearance in mouse liver microsomes. Format: in vitro ADME. Conditions: for CLint scaled / Predicted hepatic clearance mCLHEP: mouse, liver microsomes. The method in brief: as §1
In data set [3] the target is T1, GIRK1/2 (Homo sapiens, UniProt P48051+P48549).
T1 sequence (P48549 1-501): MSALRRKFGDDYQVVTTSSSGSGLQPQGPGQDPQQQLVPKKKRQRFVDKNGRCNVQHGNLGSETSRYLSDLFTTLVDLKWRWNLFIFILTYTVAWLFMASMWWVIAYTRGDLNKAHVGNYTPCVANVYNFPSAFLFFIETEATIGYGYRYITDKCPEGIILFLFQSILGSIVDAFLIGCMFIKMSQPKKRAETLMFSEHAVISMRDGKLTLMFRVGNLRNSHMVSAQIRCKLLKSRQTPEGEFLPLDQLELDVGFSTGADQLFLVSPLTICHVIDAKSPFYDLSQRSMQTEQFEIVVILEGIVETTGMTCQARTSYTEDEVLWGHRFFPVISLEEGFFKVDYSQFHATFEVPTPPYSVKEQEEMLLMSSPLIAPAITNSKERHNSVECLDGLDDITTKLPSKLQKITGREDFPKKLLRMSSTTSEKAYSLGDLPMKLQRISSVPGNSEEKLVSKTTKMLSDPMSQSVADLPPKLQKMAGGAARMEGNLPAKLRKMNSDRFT
T1 sequence (P48051 1-423): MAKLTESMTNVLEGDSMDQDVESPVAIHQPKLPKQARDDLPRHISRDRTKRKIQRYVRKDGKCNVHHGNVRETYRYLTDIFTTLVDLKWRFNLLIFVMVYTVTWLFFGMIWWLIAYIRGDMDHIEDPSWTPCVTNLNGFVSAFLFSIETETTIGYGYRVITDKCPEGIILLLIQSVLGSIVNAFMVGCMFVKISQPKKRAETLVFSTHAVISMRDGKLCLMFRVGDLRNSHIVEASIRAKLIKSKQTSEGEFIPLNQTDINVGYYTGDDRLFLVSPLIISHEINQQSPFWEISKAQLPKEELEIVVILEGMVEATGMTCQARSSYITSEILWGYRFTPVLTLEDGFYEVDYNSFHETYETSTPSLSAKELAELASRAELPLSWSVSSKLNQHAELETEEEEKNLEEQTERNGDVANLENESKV
Put plainly: Thallium flux assay, GIRK1/2 expressing HEK293 cells. It counts as cell-based. The note with it: for Selectivity GIRK1/2 vs GIRK1/4 (in words): thallium flux; for Loss of GIRK1/2 potency/activity relative to 15a: compared with parent amide/phenyl compound 15a.

Data set [4] in a line: Stability in Human Liver S9 fractions. Format: in vitro ADME.
A short description of data set [5]: Plasma unbound fraction, mouse plasma. It counts as in vitro ADME.

SMILES strings stand for the structures. Some results are limits rather than exact numbers.

For orientation: CLint scaled means the capacity of the preparation to metabolise the compound, expressed as a volume cleared per time. Turning to `Cc1cc(NC(=O)Cn2nnc(-c3ccc(Cl)c(Cl)c3)n2)n(C2CCCCC2)n1` [16d], the CLint scaled in data set [1] (human, liver microsomes) was 99.9 mL/min/kg; in data set [2], 489 mL/min/kg.

Consider `Cc1cc(NC(=O)Cn2nnc(-c3cccc(F)c3)n2)n(C2CCCCC2)n1` [16g], for which the CLint scaled in data set [1] (human, liver microsomes) was 162 mL/min/kg; in data set [2], 2710 mL/min/kg. Also, the “Selectivity GIRK1/2 vs GIRK1/4 (in words)” value in data set [3] is on record as “more selective for GIRK1/2 vs. GIRK1/4”.

`Cc1cc(NC(=O)Nc2ccc(F)c(F)c2)n(Cc2ccccc2)n1` [compound 1, reference compound]: the “Selectivity GIRK1/2 vs GIRK1/4 (in words)” value in data set [3] was “activate GIRK1/2 preferentially over GIRK1/4”.

Turning to `Cc1cc(NC(=O)Cn2nnc(-c3ccccc3)n2)n(C2CCS(=O)(=O)C2)n1` (stereo not shown) [15k], the “Stability in human liver microsomes (in words)” value in data set [1] is listed as “stable”. In data set [1] (human, liver microsomes), the CLint scaled is less than 23.1 mL/min/kg and the “Predicted hepatic clearance hCLHEP” value was less than 10.7 mL/min/kg. Moreover, in data set [2], the “Stability in mouse liver microsomes (in words)” value is “stable”, the CLint scaled was less than 49.5 mL/min/kg and the “Predicted hepatic clearance mCLHEP” value is less than 31.9 mL/min/kg. In addition, the “Stability in human S9 fractions (in words)” value in data set [4] is recorded as “stable”. The “CLHEP in Human Liver S9 fractions” value in data set [4] (human liver S9) is given as less than 1.0 mL/min/kg. In data set [4] (human, liver S9 fractions), this molecule came in with a CLint scaled of 2.6 mL/min/kg.

As to `Cc1cc(NC(=O)Cn2nnc(-c3ccccn3)n2)n(C2CCCCC2)n1` [16b], the “Loss of GIRK1/2 potency/activity relative to 15a” value in data set [3] is reported as greater than 20 fold.

Regarding `Cc1cc(NC(=O)Cn2nnc(-c3cccnc3)n2)n(C2CCCCC2)n1` [16a], the “Loss of GIRK1/2 potency/activity relative to 15a” value in data set [3] is given as greater than 20 fold.

Take `Cc1cc(NC(=O)Cn2nnc(-c3ccccc3)n2)n(CC2CCCCC2)n1` [15q]: the CLint scaled in data set [1] (human, liver microsomes) was 753 mL/min/kg; in data set [2] it was greater than 5930 mL/min/kg. In addition, the “Selectivity GIRK1/2 vs GIRK1/4 (in words)” value in data set [3] was “lost selectivity between GIRK1/2 and GIRK1/4”.

For `Cc1cc(NC(=S)Cn2nnc(-c3ccccc3)n2)n(C2CCCCC2)n1` [15b], the “Recovery in mouse plasma (in words)” value in data set [5] is reported as “poor recovery”. In addition, the intrinsic clearance (CLint scaled) in data set [1] (human, liver microsomes) was 346 mL/min/kg; in data set [2], greater than 5930 mL/min/kg. Further, the “Loss of GIRK1/2 potency/activity relative to 15a” value in data set [3] is reported as roughly 7 fold. Further, the “Predicted hepatic clearance mCLHEP” value in data set [2] is reported as greater than 88.7 mL/min/kg.

Consider `Cc1cc(NC(=O)Cn2nnc(-c3ccccc3)n2)n(C2CCCCC2)n1` [15a], for which the CLint scaled in data set [1] (human, liver microsomes) is 186 mL/min/kg; in data set [2], 2920 mL/min/kg.

As for `Cc1cc(NC(=O)Cn2nnc(-c3ccccc3)n2)n(C2CCC(F)(F)CC2)n1` [15d], the CLint scaled in data set [1] (human, liver microsomes) was 77.3 mL/min/kg; in data set [2], 723 mL/min/kg.

As to `Cc1cc(NC(=O)Cn2ccc(-c3ccccc3)n2)n(C2CCCCC2)n1` [17e], the “GIRK1/2 potency, fold less potent than 17f” value in data set [3] (17e vs 17f) is listed as ~ 8 fold.

Take `Cc1cc(NC(=O)Cn2nncc2-c2ccccc2)n(C2CCCCC2)n1` [17b]: the CLint scaled was 209 mL/min/kg in data set [1] (human, liver microsomes) and 3490 mL/min/kg in data set [2].

Regarding `Cc1cc(NC(=O)Cn2cc(-c3ccccc3)nn2)n(C2CCCCC2)n1` [17a], the CLint scaled in data set [1] (human, liver microsomes) was 54.6 mL/min/kg; in data set [2] it was 596 mL/min/kg.
